Test results taken from ChEMBL document CHEMBL1152843, “Synthesis of new series of 5,6-dihydro-4H-1,2-oxazines via hetero Diels-Alder reaction and evaluation of antimicrobial activity” (2009).
Converted amounts (≈) assume the structure as drawn.

What was measured:
Format in all cases: functional
Staphylococcus aureus [1] = assay: Antibacterial activity against Staphylococcus aureus MTCC 737 at 20 ug after 24 hrs by cup diffusion method; conditions: MTCC 737, 24 h, read-out: IZ
In short: (§1)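 Agar cup diffusion. Plates of sterile medium in 9 cm dishes were seeded with 1 × 10⁵ cfu of bacteria, with the suspension adjusted to at least 1 × 10⁵ cfu/ml in nutrient broth. Compound in DMF was placed in 5 mm cups and pre-diffused for 1 h. Plates were incubated at 37 °C for 24 h and the inhibition zone measured in mm. DMF served as negative control.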

Fusarium verticillioides [2] = assay: Antifungal activity against Fusarium moniliforme at 20 ug after 48 hrs by cup diffusion method; conditions: read-out: IZ
In short: (§2)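 Cup diffusion on 9 cm plates seeded with 1 × 10⁶ cfu of fungi, with spores adjusted to at least 1 × 10⁶ cfu/ml in potato dextrose broth. Compound in DMF was placed in 5 mm agar cups and left 1 h to diffuse. Plates were incubated at 28 °C for 48 h and the inhibition zone read in mm. DMF was the negative control.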

Aspergillus flavus [3] = assay: Antifungal activity against Aspergillus flavus at 20 ug after 48 hrs by cup diffusion method; conditions: read-out: IZ; in short: as §2
Klebsiella pneumoniae [4] = assay: Antibacterial activity against Klebsiella pneumoniae […] at 20 ug after 24 hrs by cup diffusion method; conditions: read-out: IZ; in short: as §1
Pseudomonas aeruginosa [5] = assay: Antibacterial activity against Pseudomonas aeruginosa MTCC 1688 at 20 ug after 24 hrs by cup diffusion method; conditions: MTCC 1688, 24 h, read-out: IZ; in short: as §1
Fusarium verticillioides [6] = assay: Antifungal activity against Fusarium moniliforme after 48 hrs by cup diffusion method
Escherichia coli [7] = assay: Antibacterial activity against Escherichia coli MTCC 443 after 24 hrs by cup diffusion method; conditions: MTCC 443, 24 h
Fusarium oxysporum [8] = assay: Antifungal activity against Fusarium oxysporum after 48 hrs by cup diffusion method
Aspergillus flavus [9] = assay: Antifungal activity against Aspergillus flavus after 48 hrs by cup diffusion method
Aspergillus niger [10] = assay: Antifungal activity against Aspergillus niger after 48 hrs by cup diffusion method
Staphylococcus aureus [11] = assay: Antibacterial activity against Staphylococcus aureus MTCC 737 after 24 hrs by cup diffusion method; conditions: MTCC 737, 24 h
Aspergillus niger [12] = assay: Antifungal activity against Aspergillus niger at 20 ug after 48 hrs by cup diffusion method; conditions: read-out: IZ; in short: as §2
Fusarium oxysporum [13] = assay: Antifungal activity against Fusarium oxysporum at 20 ug after 48 hrs by cup diffusion method; conditions: read-out: IZ; in short: as §2
Pseudomonas aeruginosa [14] = assay: Antibacterial activity against Pseudomonas aeruginosa MTCC 1688 after 24 hrs by cup diffusion method; conditions: MTCC 1688, 24 h
Klebsiella pneumoniae [15] = assay: Antibacterial activity against Klebsiella pneumoniae […] after 24 hrs by cup diffusion method
Escherichia coli [16] = assay: Antibacterial activity against Escherichia coli MTCC 443 at 20 ug after 24 hrs by cup diffusion method; conditions: MTCC 443, 24 h, read-out: IZ; in short: as §1

Structure (SMILES) | zone of inhibition at 20 µg/disc (Staphylococcus aureus [1]) [mm] | zone of inhibition at 20 µg/disc (Fusarium verticillioides [2]) [mm] | zone of inhibition at 20 µg/disc (Aspergillus flavus [3]) [mm] | zone of inhibition at 20 µg/disc (Klebsiella pneumoniae [4]) [mm] | zone of inhibition at 20 µg/disc (Pseudomonas aeruginosa [5]) [mm] | MIC (Fusarium verticillioides [6]) [µg/mL] | MIC (Escherichia coli [7]) [µg/mL] | MIC (Fusarium oxysporum [8]) [µg/mL] | MIC (Aspergillus flavus [9]) [µg/mL] | MIC (Aspergillus niger [10]) [µg/mL] | MIC (Staphylococcus aureus [11]) [µg/mL] | zone of inhibition at 20 µg/disc (Aspergillus niger [12]) [mm] | zone of inhibition at 20 µg/disc (Fusarium oxysporum [13]) [mm] | MIC (Pseudomonas aeruginosa [14]) [µg/mL] | MIC (Klebsiella pneumoniae [15]) [µg/mL] | zone of inhibition at 20 µg/disc (Escherichia coli [16]) [mm]
COc1ccc(C2=NOC(Cc3ccc4c(c3)OCO4)CC2)cc1OC (stereo not given) | 16.5 | 11.2 | 8.12 | 17.5 | 14.1 | 35 (≈ 98.5 µM) | 25 (≈ 70.3 µM) | 30 (≈ 84.4 µM) | 40 (≈ 113 µM) | 40 (≈ 113 µM) | 10 (≈ 28.1 µM) | 7.75 | 15.8 | 20 (≈ 56.3 µM) | 15 (≈ 42.2 µM) | 8.12
COc1ccc(C2=NOC(CO)CC2)cc1OC (stereo not given) | 7.66 | 10.8 | 8.5 | 14.5 | 10.5 | 35 (≈ 139 µM) | 35 (≈ 139 µM) | 30 (≈ 119 µM) | 40 (≈ 159 µM) | 40 (≈ 159 µM) | 20 (≈ 79.6 µM) | 7.83 | 16.5 | 20 (≈ 79.6 µM) | 25 (≈ 99.5 µM) | 8.5
OCC1CCC(c2ccc3c(c2)CCC3)=NO1 (stereo not given) | 10.7 | 13.7 | 9.83 | 17.7 | 13.7 | 35 (≈ 151 µM) | 35 (≈ 151 µM) | 25 (≈ 108 µM) | 30 (≈ 130 µM) | 30 (≈ 130 µM) | 20 (≈ 86.5 µM) | 7.66 | 18.8 | 20 (≈ 86.5 µM) | 25 (≈ 108 µM) | 10.5
Cc1ccc(C2=NOC(Cc3ccc4c(c3)OCO4)CC2)cc1 (stereo not given) | 12.8 | 19.5 | 17.8 | 19.7 | 11.2 | 20 (≈ 64.6 µM) | 25 (≈ 80.8 µM) | 10 (≈ 32.3 µM) | 15 (≈ 48.5 µM) | 20 (≈ 64.6 µM) | 15 (≈ 48.5 µM) | 15.7 | 24.5 | 20 (≈ 64.6 µM) | 20 (≈ 64.6 µM) | 10.7
COc1ccc(C2=NOC(CCl)CC2)cc1 (stereo not given) | 14.7 | 25.2 | 21.7 | 17.7 | 29.5 | 15 (≈ 62.6 µM) | 20 (≈ 83.4 µM) | 10 (≈ 41.7 µM) | 15 (≈ 62.6 µM) | 20 (≈ 83.4 µM) | 10 (≈ 41.7 µM) | 19.5 | 29.7 | 15 (≈ 62.6 µM) | 10 (≈ 41.7 µM) | 9.5
Cc1ccc(C2=NOC(C#N)CC2)cc1C (stereo not given) | 21.5 | 15.7 | 12.2 | 19.8 | 15.2 | 15 (≈ 70 µM) | 25 (≈ 117 µM) | 15 (≈ 70 µM) | 20 (≈ 93.3 µM) | 20 (≈ 93.3 µM) | 10 (≈ 46.7 µM) | 11.7 | 21.5 | 15 (≈ 70 µM) | 15 (≈ 70 µM) | 15.5
COc1ccc(C2=NOC(CO)CC2)cc1 (stereo not given) | 10.8 | 17.6 | 7.83 | 15.5 | 16.7 | 35 (≈ 158 µM) | 35 (≈ 158 µM) | 30 (≈ 136 µM) | 35 (≈ 158 µM) | 40 (≈ 181 µM) | 20 (≈ 90.4 µM) | 8.66 | 19.5 | 20 (≈ 90.4 µM) | 25 (≈ 113 µM) | 10.7
ClCC1CCC(c2ccc3c(c2)CCC3)=NO1 (stereo not given) | 13.5 | 34.5 | 32.8 | 25.8 | 34.5 | 20 (≈ 80.1 µM) | 20 (≈ 80.1 µM) | 10 (≈ 40 µM) | 10 (≈ 40 µM) | 15 (≈ 60.1 µM) | 10 (≈ 40 µM) | 28.8 | 38.5 | 15 (≈ 60.1 µM) | 15 (≈ 60.1 µM) | 11.8
CCOC(=O)C1CCC(c2ccc(OC)c(OC)c2)=NO1 (stereo not given) | 16.5 | 11.7 | 9.66 | 20.7 | 25.7 | 30 (≈ 102 µM) | 30 (≈ 102 µM) | 35 (≈ 119 µM) | 35 (≈ 119 µM) | 35 (≈ 119 µM) | 15 (≈ 51.1 µM) | 8 | 16.7 | 15 (≈ 51.1 µM) | 20 (≈ 68.2 µM) | 14.7
COc1ccc(C2=NOC(CCl)CC2)cc1OC (stereo not given) | 17.8 | 26.5 | 20.8 | 17 | 9.83 | 15 (≈ 55.6 µM) | 20 (≈ 74.1 µM) | 10 (≈ 37.1 µM) | 15 (≈ 55.6 µM) | 20 (≈ 74.1 µM) | 10 (≈ 37.1 µM) | 18.7 | 28.7 | 15 (≈ 55.6 µM) | 10 (≈ 37.1 µM) | 13.8
